Calls of active or inactive are those of the source. The rule behind the calls is not given here.
How the values were obtained:
[1] = target: T1, Kallikrein-7 (Homo sapiens, UniProt P49862); assay: Competitive inhibition of human recombinant KLK7 expressed in baculovirus-infected insect cell system using Abz-KLYSSKQ-Eddnp as substrate incubated for 5 mins prior to substrate addition by Lineweaver-Burk plot analysis
Method in brief: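 Mechanism was assessed from rates measured without inhibitor and at three inhibitor concentrations. Lineweaver–Burk plots were used to assign the inhibition type and derive Ki.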

[2] = target: T2, Kallikrein-5 (Homo sapiens, UniProt Q9Y337); assay: Inhibition of human recombinant KLK5 expressed in baculovirus-infected insect cell system using Abz-KLRSSKQ-Eddnp as substrate incubated for 5 mins prior to substrate addition by FRET assay
T2 sequence (Q9Y337 whole entry): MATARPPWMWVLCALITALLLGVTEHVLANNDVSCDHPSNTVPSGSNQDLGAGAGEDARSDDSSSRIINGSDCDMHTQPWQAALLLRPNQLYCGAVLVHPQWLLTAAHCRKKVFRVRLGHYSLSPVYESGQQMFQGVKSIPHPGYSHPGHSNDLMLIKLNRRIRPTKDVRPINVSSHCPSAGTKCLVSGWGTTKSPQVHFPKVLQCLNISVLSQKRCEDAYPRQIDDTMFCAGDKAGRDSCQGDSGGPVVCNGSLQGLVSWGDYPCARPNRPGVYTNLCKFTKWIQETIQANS

[3] = target: T2, Kallikrein-5; assay: Competitive inhibition of human recombinant KLK5 expressed in baculovirus-infected insect cell system using Abz-KLRSSKQ-Eddnp as substrate incubated for 5 mins prior to substrate addition by Lineweaver-Burk plot analysis
Method in brief: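 FRET substrate Abz-KLRSSKQ-EDDnp hydrolysed by KLK5, with no inhibitor and with 0.5, 1.0 and 2.0 μM inhibitor. Lineweaver–Burk plots were fitted by linear regression. Ki was taken from a secondary plot of Km/Vmax against inhibitor concentration.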

[4] = target: T1, Kallikrein-7; assay: Inhibition of human recombinant KLK7 expressed in baculovirus-infected insect cell system using Abz-KLYSSKQ-Eddnp as substrate incubated for 5 mins prior to substrate addition by FRET assay
[5] = target: Kallikrein-6 (Homo sapiens) (UniProt Q92876); assay: Inhibition of human KLK6 at 1 to 500 uM after 5 mins by spectrophotometry
[6] = target: Kallikrein-1 (Homo sapiens) (UniProt P06870); assay: Inhibition of human KLK1 at 1 to 500 uM after 5 mins by spectrophotometry
[7] = species on record: Homo sapiens; assay: Selectivity ratio of IC50 for human recombinant KLK5 to IC50 for human recombinant KLK7
[8] = species on record: Homo sapiens; assay: Selectivity ratio of IC50 for human recombinant KLK7 to IC50 for human recombinant KLK5

Chain of Kallikrein-1 (Homo sapiens) (P06870 25-262 limits assumed): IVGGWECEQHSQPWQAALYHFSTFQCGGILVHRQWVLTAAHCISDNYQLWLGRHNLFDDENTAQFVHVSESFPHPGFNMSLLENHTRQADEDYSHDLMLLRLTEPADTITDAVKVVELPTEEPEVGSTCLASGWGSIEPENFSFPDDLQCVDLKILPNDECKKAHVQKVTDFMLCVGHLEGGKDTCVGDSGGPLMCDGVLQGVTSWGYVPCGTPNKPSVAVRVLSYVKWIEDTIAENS
T1 sequence (P49862 whole entry): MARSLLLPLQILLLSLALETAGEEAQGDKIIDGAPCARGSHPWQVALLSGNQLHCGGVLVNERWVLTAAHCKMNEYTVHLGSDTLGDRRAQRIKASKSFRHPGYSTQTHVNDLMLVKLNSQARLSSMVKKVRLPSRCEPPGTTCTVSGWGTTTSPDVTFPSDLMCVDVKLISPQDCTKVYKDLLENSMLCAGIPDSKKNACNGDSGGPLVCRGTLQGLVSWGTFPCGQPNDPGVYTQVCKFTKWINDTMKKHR

Compound	Ki [1] [µM]	IC50 [2] [µM]	Ki [3] [µM]	IC50 [4] [µM]	inhibition [5]	inhibition [6]	Ratio IC50 [7]	Ratio IC50 [8]
O=C(N[C@H]1CO[C@H]2[C@@H]1OC[C@H]2OCc1ccccc1)/C(=C/c1cccs1)NC(=O)c1ccccc1 (stereo in doubt)	1.8	99.2	70.7	13.3				
CSCC[C@H](NC(=O)OC(C)(C)C)C(=O)O[C@@H]1CO[C@H]2[C@@H]1OC[C@H]2OCc1ccccc1	18.4	357		28.7	inactive	inactive		
O=C(OC1CO[C@H]2[C@@H]1OC[C@H]2OCc1ccccc1)[C@H](Cc1ccccc1)NC(=O)[C@@H]1CCCN1C(=O)OCc1ccccc1 (single isomer, unassigned)	2.8	3.9	0.4	19.6	inactive	inactive		5
CC(C)(C)OC(=O)N[C@@H](CCCCNC(=O)OCc1ccccc1)C(=O)O[C@@H]1CO[C@H]2[C@@H]1OC[C@H]2OCc1ccccc1	1.4	9	0.7	13.7	inactive	inactive		
CC(C)[C@H](NC(=O)OCc1ccccc1)C(=O)N[C@H](Cc1ccccc1)C(=O)N[C@H]1CO[C@H]2[C@@H]1OC[C@H]2OCc1ccccc1	3.8	21.7	3.4	56.6	inactive	inactive		
CC(C)(C)OC(=O)N1CCC[C@H]1C(=O)O[C@@H]1CO[C@H]2[C@@H]1OC[C@H]2OCc1ccccc1	15.6	521		24.4	inactive	inactive	21.3	
O=C(O[C@@H]1CO[C@H]2[C@@H]1OC[C@H]2OCc1ccccc1)[C@H]1CCCN1C(=O)OCc1ccccc1	1.9	3.7	0.3	16.6	inactive	inactive		4
O=C(N[C@H]1CO[C@H]2[C@@H]1OC[C@H]2OCc1ccccc1)[C@H]1CCCN1C(=O)OCc1ccccc1	15.1	321		23.6	inactive	inactive		
CC(C)[C@@H](NC(=O)OC(C)(C)C)C(=O)O[C@@H]1CO[C@H]2[C@@H]1OC[C@H]2OCc1ccccc1		223		239	inactive	inactive		
O=C(N[C@H]1CO[C@H]2[C@@H]1OC[C@H]2OCc1ccccc1)[C@H](Cc1ccccc1)NC(=O)[C@@H]1CCCN1C(=O)OCc1ccccc1		157		249	inactive	inactive		
CC(C)(C)OC(=O)N[C@H](CCCN/C(=N\C(=O)OCc1ccccc1)NC(=O)OCc1ccccc1)C(=O)N[C@H]1CO[C@H]2[C@@H]1OC[C@H]2OCc1ccccc1	2.4	11.8	1.7	16.9	inactive	inactive		

The remaining lines, values ahead:

Ki [1] [µM]	IC50 [2] [µM]	Ki [3] [µM]	IC50 [4] [µM]	inhibition [5]	inhibition [6]	Ratio IC50 [7]	Ratio IC50 [8]	Compound
4.4	157		27.8	inactive	inactive	6		Cc1ccc(S(=O)(=O)n2cnc(C[C@H](NC(=O)OC(C)(C)C)C(=O)N[C@H]3CO[C@H]4[C@@H]3OC[C@H]4OCc3ccccc3)c2)cc1
	37	26.6	457	inactive	inactive			CSCC[C@H](NC(=O)OC(C)(C)C)C(=O)N[C@H]1CO[C@H]2[C@@H]1OC[C@H]2OCc1ccccc1
	53.9		84.5	inactive	inactive			CC(C)(C)OC(=O)N[C@H](COCc1ccccc1)C(=O)N[C@H]1CO[C@H]2[C@@H]1OC[C@H]2OCc1ccccc1
2.9	13.3	2.4	23.6	inactive	inactive			CC(C)(C)OC(=O)N[C@@H](CCCCNC(=O)OCc1ccccc1)C(=O)N[C@H]1CO[C@H]2[C@@H]1OC[C@H]2OCc1ccccc1
	377		59.2	inactive	inactive	6		CC(C)(C)OC(=O)N[C@H](Cc1c[nH]c2ccccc12)C(=O)O[C@@H]1CO[C@H]2[C@@H]1OC[C@H]2OCc1ccccc1
	480		> 1000	inactive	inactive			CC(C)[C@@H](NC(=O)OC(C)(C)C)C(=O)N[C@H]1CO[C@H]2[C@@H]1OC[C@H]2OCc1ccccc1
2.3	15.5	2.4	16	inactive	inactive			CC(C)(C)OC(=O)N[C@H](COCc1ccccc1)C(=O)O[C@@H]1CO[C@H]2[C@@H]1OC[C@H]2OCc1ccccc1
1.3	4.7	0.6	10.2	inactive	inactive			CC(C)(C)OC(=O)N[C@@H](CC(=O)OCc1ccccc1)C(=O)O[C@@H]1CO[C@H]2[C@@H]1OC[C@H]2OCc1ccccc1
	39.2	28.2	418	inactive	inactive			CC(C)(C)OC(=O)N[C@H](Cc1c[nH]c2ccccc12)C(=O)N[C@H]1CO[C@H]2[C@@H]1OC[C@H]2OCc1ccccc1

— ChEMBL document CHEMBL3108751, “Isomannide-based peptidomimetics as inhibitors for human tissue kallikreins 5 and 7” (ACS Med Chem Lett, 2014)
